Where only a bound is given, the exact number is not on record here.

Test [1] addresses T1, Human immunodeficiency virus type 1 integrase (Human immunodeficiency virus 1, UniProt Q7ZJM1). Briefly: Inhibition of 3'-processing catalytic activity HIV1 integrase. An outline of the steps: (§1)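 Wild-type HIV-1 IN (200 nM final) preincubated with inhibitor for 30 min at 30 °C. Buffer: 25 mM MOPS pH 7.2, 7.5 mM MnCl2, 50 mM NaCl, 10% DMSO, BSA and reducing agents. Reactions were quenched with formamide dye. IC50 was taken from log concentration versus percent inhibition.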

In test [2] the target is T1, Human immunodeficiency virus type 1 integrase. The test can be described thus: Inhibition of strand transfer catalytic activity HIV1 integrase. In short, it runs like this: as §1
For another test, the system named is CEM-SS. The test can be described thus: Cytotoxicity against human T cell line CEM-SS. Format: functional. An outline of the steps:
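Uninfected CEM-SS cells were exposed to serial compound dilutions on the same plate as the antiviral test, at 37 °C with 5% CO2 for 6 days. Viability was measured by XTT (0.2 mg/mL, 4 h) absorbance at 450 nm.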

Test [3] concerns Human immunodeficiency virus 1. Briefly: Antiviral activity in human T cell line CEM-SS infected with HIV1. Type of test: functional, organism-based. In short, it runs like this: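 CEM-SS cells at 5×10^3/well were infected with HIV-1 RF (MOI 0.3), and serial compound dilutions were added immediately. Cells were kept at 37 °C with 5% CO2 for 6 days. Viability was read by XTT (0.2 mg/mL, 4 h) absorbance at 450 nm.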

T1 sequence (Q7ZJM1 whole entry): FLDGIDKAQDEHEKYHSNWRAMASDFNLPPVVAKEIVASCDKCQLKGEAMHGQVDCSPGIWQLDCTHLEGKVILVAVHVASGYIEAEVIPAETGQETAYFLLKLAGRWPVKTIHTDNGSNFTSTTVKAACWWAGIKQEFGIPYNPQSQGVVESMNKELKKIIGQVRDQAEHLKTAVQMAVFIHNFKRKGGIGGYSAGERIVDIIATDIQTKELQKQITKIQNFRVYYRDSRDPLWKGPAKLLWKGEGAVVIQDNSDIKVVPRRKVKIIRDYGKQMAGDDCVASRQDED

The term IC50 denotes the concentration that gives 50% inhibition. Read a low IC50 as higher potency. As for `O=C(O)C(Cc1c[nH]c2ccccc12)NS(=O)(=O)c1ccccc1[N+](=O)[O-]` (configuration not stated), the IC50 turned out to be 88 µM in test [1] and 56 µM in test [2].

As to `CC(=O)c1cc(C(=O)CC(=O)Nc2cccc([N+](=O)[O-])c2)sc1Nc1ccccc1`, the IC50 is 97 µM in test [1] and 29 µM in test [2].

As for `COc1ccc(C(=O)Nc2ccc(O)c(-c3nc4ccccc4o3)c2)cc1[N+](=O)[O-]`, the half-maximal inhibitory concentration (IC50) amounted to 6 µM in test [1] and 7 µM in test [2].

The CC50 is the concentration giving 50% cytotoxicity. Consider `O=C(/N=N/c1c(O)[nH]c2ccc(F)cc12)/C(=C/C=C/c1ccccc1)NC(=O)c1ccccc1`, for which the IC50 in test [1] came out at 60 µM; in test [2], 38 µM. Also, in the test on CEM-SS, the 50% cytotoxic concentration (CC50) entry is “Toxic”.

Take `O=C(CSc1nc2ccccc2n1Cc1ccccc1)N/N=C/c1cc(Br)ccc1O`: the IC50 worked out at 60 µM in test [1] and 51 µM in test [2]. Further, the CC50 entry with CEM-SS was “Toxic”.

For `O=C(/C=C(\O)c1ccc(Cl)cc1)C(=O)/N=N/c1c(O)[nH]c2ccc(Br)cc12`, the values for the 50% inhibitory concentration (IC50) in test [1] and in test [2] were 42 µM and 28 µM, respectively. The CC50 entry in the test with CEM-SS is “Toxic”.

In the case of `COc1ccc(CCNC(=O)CC(=O)N/N=C/c2ccco2)cc1OC`, the IC50 in test [1] was greater than 100 µM; in test [2], 90 µM. Also, in the test on CEM-SS, the CC50 result is “Toxic”.

`O=C(/C=C/c1ccc(Cl)cc1)Nc1ccc(NC(=O)c2ccco2)cc1`: the results for the half-maximal inhibitory concentration (IC50) in test [1] and in test [2] were 90 µM and 91 µM, respectively.

In the case of `Cc1ccc(C(=O)N/C(=C/c2ccc(-c3ccc(Cl)cc3Cl)o2)C(=O)NCCCO)cc1`, the IC50 in test [1] was greater than 1000 µM; in test [2], 85 µM.

As to `O=C(c1ccccc1)c1cc(Br)ccc1NC(=O)c1nc[nH]c1C(=O)O`, the half-maximal inhibitory concentration (IC50) in test [1] was found to be 16 µM; in test [2] it was 17 µM.

With `Cc1[nH]n(-c2ccccc2)c(=O)c1C(c1ccc(O)c(O)c1)c1c(C)n(C)n(-c2ccccc2)c1=O` (configuration not stated), the IC50 in test [1] turned out to be 89 µM; in test [2], 31 µM. For the same molecule, the CC50 entry with CEM-SS is “Toxic”.

`O=C(CSc1nc(CSc2ccc(Cl)cc2)cc(=O)[nH]1)Nc1ccc(Cl)cc1Cl`: the half-inhibitory concentration (IC50) came out at 34 µM in test [1] and 24 µM in test [2].

For `COc1ccc(N(CC(=O)N/N=C/c2c(O)ccc3ccccc23)S(C)(=O)=O)cc1Cl`, the 50% inhibitory concentration (IC50) in test [1] stood at 95 µM; in test [2], 59 µM.

For the molecule `CC(=O)c1cc(C(=O)CC(=O)Nc2ccccc2)sc1Nc1ccccc1`, the IC50 in test [1] and in test [2] was greater than 100 µM in each case.

As for `O=C(/C=C/c1ccco1)NC(=S)Nc1ccccc1O`, the IC50 in test [1] worked out at 57 µM; in test [2], 28 µM. Also, the CC50 result in the test with CEM-SS was “Toxic”.

Turning to `Cc1ccc(S(=O)(=O)Nc2ccccc2/N=C/c2sc3ccccc3c2O)cc1`, the concentration for half-maximal inhibition (IC50) in test [1] worked out at 88 µM; in test [2] it was 68 µM.

For `O=C(N/N=C/c1cc(Br)ccc1O)/C(=C/C=C/c1ccccc1)NC(=O)c1ccccc1`, the IC50 in test [1] was determined as 90 µM; in test [2], 23 µM. The CC50 entry in the test on CEM-SS was “Toxic”.

As usually defined, the EC50 is the concentration giving half of the maximal effect. Take `COc1ccc2oc(=O)c(-c3csc(N/N=C/c4ccccc4O)n3)cc2c1`: the half-inhibitory concentration (IC50) in test [1] was determined as 30 µM; in test [2], 10 µM. Moreover, the concentration giving a half-maximal response (EC50) entry in test [3] (t cell line) is reported as “Not Active”.

Take `CCOC(=O)CCc1cc(C(=O)OCC)c(CCC(=O)OCC)cc1C(=O)OCC`: the concentration for half-maximal inhibition (IC50) was greater than 100 µM in test [1] and 94 µM in test [2].

As to `Cc1ccc(C(=O)C2=C(O)C(=O)N(CCCc3c[nH]cn3)C2c2ccc(Cl)cc2)cc1` (configuration not stated), the concentration for half-maximal inhibition (IC50) in test [1] worked out at 93 µM; in test [2], 67 µM.

Take `O=C(N/N=C/c1ccc(/C=N/NC(=O)c2cc(O)cc(O)c2)cc1)c1cc(O)cc(O)c1`: the IC50 in test [1] is 76 µM; in test [2], 56 µM.

`O=C(CC1Sc2ccccc2NC1=O)Nc1cccc(C(=O)O)c1` (configuration not stated): the IC50 in test [1] is 79 µM; in test [2], 71 µM.

Take `O=C(Nc1ccc(O)c(-c2nc3cc(Cl)ccc3o2)c1)c1cccnc1`: the 50% inhibitory concentration (IC50) stood at 61 µM in test [1] and 10 µM in test [2]. Also, the half-maximal effective concentration (EC50) result in test [3] (t cell line) is “Not Active”.

`COC(=O)c1ccc(C(=O)OC)c(NC(=O)c2ccc(C)c([N+](=O)[O-])c2)c1`: the figures for the IC50 in test [1] and in test [2] were 92 µM and greater than 100 µM, respectively.

For the molecule `O=C(O)c1cc(NC(=O)c2cccc3ccccc23)c(C(=O)O)cc1NC(=O)c1cccc2ccccc12`, the IC50 in test [1] came out at 28 µM; in test [2], 21 µM.

Turning to `O=C(Cc1ccccc1)Nc1cc(C(=O)O)c(NC(=O)Cc2ccccc2)cc1C(=O)O`, the concentration for half-maximal inhibition (IC50) in test [1] turned out to be 9 µM; in test [2] it was 7 µM. Also, the EC50 in test [3] (Human immunodeficiency virus 1, T-cell, read-out: EC50) was found to be 104 µM. In the test on CEM-SS, this molecule displayed a CC50 greater than 400 µM.

Take `Oc1ccccc1/C=N/CC(O)C/N=C/c1ccccc1O`: the IC50 in test [1] amounted to 97 µM; in test [2], 61 µM.

Turning to `CC(=O)c1cc(C(=O)CC(=O)Nc2ccc([N+](=O)[O-])cc2)sc1Nc1ccccc1`, the figures for the half-inhibitory concentration (IC50) in test [1] and in test [2] were 80 µM and 28 µM, respectively.

With `O=C(Nc1ccc(O)c(-c2nc3ccccc3o2)c1)c1cccc2ccccc12`, the results for the IC50 in test [1] and in test [2] were 14 µM and 6 µM, respectively.

In the case of `CC(C)Cn1c(=O)c(C(=O)Nc2ccccc2S(N)(=O)=O)c(O)c2ccccc21`, the half-inhibitory concentration (IC50) in test [1] was 40 µM; in test [2], 16 µM. Also, the concentration for a half-maximal effect (EC50) result in test [3] (t cell line) is recorded as “Not Active”.

With `COc1cc(/C=N/NC2=NC(=O)C(CC(=O)Nc3ccc(Cl)c(Cl)c3)S2)ccc1O` (configuration not stated), the results for the 50% inhibitory concentration (IC50) in test [1] and in test [2] were 89 µM and 38 µM, respectively. For the same molecule, the CC50 entry in the test on CEM-SS is “Toxic”.

Turning to `CCSc1nnc(N2C(=O)c3ccc(C(=O)c4ccc(C(=O)O)cc4)cc3C2=O)s1`, the 50% inhibitory concentration (IC50) in test [1] amounted to 98 µM; in test [2] it was 65 µM.

Consider `CCOC(=O)c1c(-c2ccccc2)csc1NC(NC(=O)c1ccco1)C(=O)c1ccc(C)cc1` (configuration not stated), for which the concentration for half-maximal inhibition (IC50) was greater than 100 µM in test [1] and 79 µM in test [2].

As for `O=C(/C=C/c1ccc(-c2ccccc2[N+](=O)[O-])o1)Nc1ccc(O)c(-c2nc3ccccc3o2)c1`, the half-maximal inhibitory concentration (IC50) in test [1] is 23 µM; in test [2], 63 µM.

Take `O=C(CSc1nc(O)cc(CSc2ccc(Cl)cc2)n1)Nc1ccc(Cl)cc1Cl`: the 50% cytotoxic concentration (CC50) entry in the test with CEM-SS is “Toxic”.

(Values after ChEMBL document CHEMBL1141221, “Diketo acid pharmacophore. 2. Discovery of structurally diverse inhibitors of HIV-1 integrase” (J Med Chem, 2005).)
